Measured values: ChEMBL document CHEMBL1132212, “Structure-activity relationship of small-sized HIV protease inhibitors containing allophenylnorstatine” (J Med Chem, 1999)

Columns and labels:
[1] = target: Human immunodeficiency virus type 1 protease (Human immunodeficiency virus 1, UniProt Q72874); experiment: Inhibition of recombinant HIV-1 protease (NY-5)
[2] = Maximum plasma concentration (Cmax) was determined in rats after intraduodenal administration of the drug; assay type: ADME, organism-based; set-up: route intraduodenal; conditions: rat
Outline: (§1)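 Three male Sprague–Dawley rats (300–400 g) per compound were anesthetized and dosed at 10 mg/kg in 50% PEG. Dosing was iv via the femoral vein or id by tube into the duodenum. Plasma was extracted with internal standard and analyzed by C18 HPLC with UV at 210 nm. Analysis was noncompartmental; F was calculated from id vs iv AUC. Values are mean ± SEM.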

[3] = target: Human immunodeficiency virus type 1 protease (Human immunodeficiency virus 1) (UniProt Q72874); experiment: Inhibition of recombinant HIV-1 protease (NY-5) using 50 nM
Outline: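 Recombinant HIV-1 protease (NY5 sequence) was expressed in E. coli and purified. It was preincubated with inhibitor in DMSO for 5 min at 37 °C in MES–NaOH pH 6.0 with DTT and EDTA. Substrate H-SQNYPIV-OH was then added for 60 min at 37 °C, and the reaction was stopped with TFA. The PIV product was measured by reverse-phase HPLC at 215 nm against a synthetic standard.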

[4] = Toxic concentration was determined for CEM-SS cells; assay type: toxicity, cell-based; conditions: human, read-out: TC50 (the source's name)
Outline: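 CEM-SS cells (2.5 × 10^4 cells/mL) were exposed to compound in RPMI-1640 with 10% FCS and gentamicin for 6 days at 37 °C in 5% CO2. Viability was read by XTT staining, and TC50 was taken as the mean of duplicates.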

CEM-SS = experiment: Antiviral activity was determined based on inhibition of HIV-1 IIIB induced cytopathic effects in CEM-SS cells in vitro using tetrazolium reagent.; assay type: functional, cell-based; conditions: Homo sapiens
Outline: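 CEM-SS cells (2.5 × 10^4 cells/mL) were cultured with HIV-1 IIIB and compound in RPMI-1640 with 10% FCS and gentamicin for 6 days at 37 °C in 5% CO2. The virus titer was set to kill all cells by day 6. Cytopathic effect was read by XTT staining, and IC50 was taken as the mean of duplicates.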

[5] = Time of maximum plasma concentration (Tmax) was determined in rats after intraduodenal administration of the drug.; assay type: ADME, organism-based; conditions: rat; outline: as §1
[6] = Plasma half life was determined in rats after intravenous administration of the drug.; assay type: ADME, organism-based; conditions: rat; outline: as §1
[7] = Bioavailability in rat after i.d. administration; assay type: ADME, organism-based; conditions: in vivo; outline: as §1
[8] = target: Human immunodeficiency virus type 1 protease (Human immunodeficiency virus 1) (UniProt Q72874); experiment: Inhibition of recombinant HIV-1 protease (NY-5) using 50 nM
[9] = target: Human immunodeficiency virus type 1 protease (Human immunodeficiency virus 1) (UniProt Q72874); experiment: Inhibition of recombinant HIV-1 protease (NY-5) using 5 uM
[10] = Time of maximum plasma concentration (Tmax) was determined in dogs fed after oral administration of 25 mg/kg of the compound.; assay type: ADME, organism-based, Canis lupus familiaris; set-up: dose 25 mg/kg, route oral; conditions: dog
Outline: (§2)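 Male beagles (7–10 kg) were assigned six per group. Each received 25 mg/kg from a 12.5 mg/mL solution in 50% PEG-in-water, either as an iv bolus via the cephalic vein or by oral gavage, fed or fasted overnight. Plasma was measured by HPLC. Analysis was noncompartmental: trapezoidal AUC, terminal-slope t1/2, CL = dose/AUC, Vdss from AUMC/AUC, and F from oral vs iv AUC. Values are mean ± SEM.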

[11] = Plasma half life was determined in dogs after intravenous administration of 25 mg/kg of the compound.; assay type: ADME, organism-based, Canis lupus familiaris; set-up: dose 25 mg/kg, route intravenous; conditions: dog; outline: as §2
Canis familiaris [12] = experiment: Area under curve (AUC) was determined in fasted dogs after oral administration of 25 mg/kg of the compound; assay type: ADME, organism-based, Canis lupus familiaris; set-up: dose 25 mg/kg, route oral; conditions: dog, in vivo; outline: as §2
[13] = Time of maximum plasma concentration (Tmax) was determined in fasted dogs after oral administration of 25 mg/kg of the compound.; assay type: ADME, organism-based, Canis lupus familiaris; set-up: dose 25 mg/kg, route oral; conditions: dog; outline: as §2
[14] = Percent bioavailability (F%) was determined in dogs fed after oral administration of 25 mg/kg of the compound; assay type: ADME, organism-based, Canis lupus familiaris; conditions: dog, in vivo; outline: as §2
[15] = Plasma clearance rate (CL) was determined in dogs after intravenous administration of 25 mg/kg of the compound.; assay type: ADME, organism-based, Canis lupus familiaris; set-up: dose 25 mg/kg, route intravenous; conditions: dog; outline: as §2
[16] = Maximum plasma concentration (Cmax) was determined in fasted dogs after oral administration of 25 mg/kg of the compound.; assay type: ADME, organism-based, Canis lupus familiaris; set-up: dose 25 mg/kg, route oral; conditions: dog; outline: as §2
[17] = Maximum plasma concentration (Cmax) was determined in dogs fed after oral administration of 25 mg/kg of the compound.; assay type: ADME, organism-based, Canis lupus familiaris; set-up: dose 25 mg/kg, route oral; conditions: dog; outline: as §2
[18] = Volume of distribution (Vdss) was determined in dogs after intravenous administration of 25 mg/kg of the compound.; assay type: ADME, organism-based, Canis lupus familiaris; set-up: dose 25 mg/kg, route intravenous; conditions: dog, in vivo, read-out: Vdss; outline: as §2
[19] = Percent bioavailability (F%) was determined in fasted dogs after oral administration of 25 mg/kg of the compound.; assay type: ADME, organism-based, Canis lupus familiaris; conditions: dog, in vivo; outline: as §2
Canis familiaris [20] = experiment: Area under curve (AUC) was determined in dogs fed after oral administration of 25 mg/kg of the compound; assay type: ADME, organism-based, Canis lupus familiaris; set-up: dose 25 mg/kg, route oral; conditions: dog, in vivo; outline: as §2
Canis familiaris [21] = experiment: Area under curve (AUC) was determined in dogs fed after intravenous administration of 25 mg/kg of the compound; assay type: ADME, organism-based, Canis lupus familiaris; set-up: dose 25 mg/kg, route intravenous; conditions: dog, in vivo; outline: as §2

SMILES	Ki [1] [nM]	inhibition [3] [%]	CC50 [4] [µM]	IC50 (CEM-SS) [nM]	inhibition [9] [%]	further results
CCc1c(O)cccc1C(=O)N[C@@H](Cc1ccccc1)[C@H](O)C(=O)N1CSC(C)(C)[C@H]1C(=O)NCc1ccccc1C	0.19	97	> 20	11	–	Cmax [2]: 230 nM; Tmax [5]: 10 min; half-life [6]: 126 min; bioavailability [7]: 10%
Cc1c(O)cccc1C(=O)N[C@@H](Cc1ccccc1)[C@H](O)C(=O)N1CSC[C@H]1C(=O)NCc1ccccc1	59	–	–	–	–	inhibition [8]: 43%
CCc1c(O)cccc1C(=O)N[C@@H](Cc1ccccc1)[C@H](O)C(=O)N1CSC(C)(C)[C@H]1C(=O)NC(C)(C)C	2.24	84	> 20	92	99	Cmax [2]: 1160 nM; Tmax [5]: 30 min; half-life [6]: 84 min; bioavailability [7]: 37%
CS[C@H](NC(=O)COc1cccc2cnccc12)C(=O)N[C@@H](Cc1ccccc1)[C@H](O)C(=O)N1CSC[C@H]1C(=O)NC(C)(C)C	0.74	–	> 20	34	–	–
CS[C@H](NC(=O)COc1cccc2cnccc12)C(=O)N[C@@H](Cc1ccccc1)[C@H](O)C(=O)N1CSC(C)(C)[C@H]1C(=O)NC(C)(C)C	0.088	–	> 20	6	–	–
CCc1cccc(CC)c1OCC(=O)N[C@@H](Cc1ccccc1)[C@H](O)C(=O)N1CSC[C@H]1C(=O)NC(C)(C)C	–	–	–	–	62	–
CCCc1cccc(C)c1OCC(=O)N[C@@H](Cc1ccccc1)[C@H](O)C(=O)N1CSC[C@H]1C(=O)NC(C)(C)C	–	35	–	–	97	–
CC(C)(C)NC(=O)[C@@H]1CSCN1C(=O)[C@@H](O)[C@H](Cc1ccccc1)NC(=O)c1cccc(O)c1	–	–	–	–	76	–
CC(C)(C)NC(=O)[C@@H]1CSCN1C(=O)[C@@H](O)[C@H](Cc1ccccc1)NC(=O)COc1ccccc1	–	–	–	–	48	–
Cc1ccccc1CNC(=O)[C@H]1N(C(=O)[C@@H](O)[C@H](Cc2ccccc2)NC(=O)c2cccc(O)c2C)CSC1(C)C	0.33	96	> 20	7	–	Tmax [10]: 1.5 h; half-life [11]: 94 min; Cmax [2]: 700 nM; AUC (Canis familiaris [12]): 1150 µM·min; Tmax [13]: 1 h; bioavailability [14]: 32.6%; clearance [15]: 14.7 mL/min/kg; Cmax [16]: 5.3 µM; Cmax [17]: 4.02 µM; Tmax [5]: 60 min; Vd [18]: 1.58 L/kg; half-life [6]: 93 min; bioavailability [19]: 37.1%; AUC (Canis familiaris [20]): 1010 µM·min; AUC (Canis familiaris [21]): 51.6 µM·h; bioavailability [7]: 41.6%
Cc1c(O)cccc1C(=O)N[C@@H](Cc1ccccc1)[C@H](O)C(=O)N1CSC(C)(C)[C@H]1C(=O)NC(C)(C)C	5.14	88	> 20	19	99	Cmax [2]: 2600 nM; Tmax [5]: 30 min; half-life [6]: 83 min; bioavailability [7]: 39.4%
CC(C)(C)NC(=O)[C@@H]1CSCN1C(=O)[C@@H](O)[C@H](Cc1ccccc1)NC(=O)c1ccccc1	–	–	–	–	52	–
Cc1cccc(C)c1CNC(=O)[C@@H]1CSCN1C(=O)[C@@H](O)[C@H](Cc1ccccc1)NC(=O)c1cccc(O)c1C	4.8	75	–	–	–	–
Cc1cccc(C)c1OCC(=O)N[C@@H](Cc1ccccc1)[C@H](O)C(=O)N1CSC(C)(C)[C@H]1C(=O)NC(C)(C)C	1.4	35	> 20	> 200	97	–
CCc1c(O)cccc1C(=O)N[C@@H](Cc1ccccc1)[C@H](O)C(=O)N1CSC[C@H]1C(=O)NC(C)(C)C	22.2	46	–	–	98	Cmax [2]: 1730 nM; Tmax [5]: 30 min; half-life [6]: 74 min; bioavailability [7]: 36.2%
Cc1cccc(OCC(=O)N[C@@H](Cc2ccccc2)[C@H](O)C(=O)N2CSC[C@H]2C(=O)NC(C)(C)C)c1	–	–	–	–	38	–
Cc1ccccc1C(=O)N[C@@H](Cc1ccccc1)[C@H](O)C(=O)N1CSC[C@H]1C(=O)NC(C)(C)C	–	–	–	–	75	–
Cc1c(O)cccc1C(=O)N[C@@H](Cc1ccccc1)[C@H](O)C(=O)N1CSC(C)(C)[C@H]1C(=O)NCc1ccccc1C(F)(F)F	–	88	–	–	–	–
Cc1ccccc1CNC(=O)[C@@H]1CSCN1C(=O)[C@@H](O)[C@H](Cc1ccccc1)NC(=O)c1cccc(O)c1C	8.9	–	> 20	> 200	–	Cmax [2]: 770 nM; Tmax [5]: 30 min; half-life [6]: 41 min; bioavailability [7]: 32.3%
Cc1ccccc1OCC(=O)N[C@@H](Cc1ccccc1)[C@H](O)C(=O)N1CSC[C@H]1C(=O)NC(C)(C)C	–	–	–	–	82	–
Cc1c(O)cccc1C(=O)N[C@@H](Cc1ccccc1)[C@H](O)C(=O)N1CSC(C)(C)[C@H]1C(=O)NCc1ccccc1Cl	0.29	95	> 20	34	–	–
Cc1cccc(CNC(=O)[C@@H]2CSCN2C(=O)[C@@H](O)[C@H](Cc2ccccc2)NC(=O)c2cccc(O)c2C)c1	–	18	–	–	–	–
Cc1c(O)cccc1C(=O)N[C@@H](Cc1ccccc1)[C@H](O)C(=O)N1CSC[C@H]1C(=O)NC(C)(C)C	24.9	36	> 20	> 200	97	Cmax [2]: 2910 nM; Tmax [5]: 30 min; half-life [6]: 59 min; bioavailability [7]: 33.9%
Cc1cccc(C)c1OCC(=O)N[C@@H](Cc1ccccc1)[C@H](O)C(=O)N1CSC[C@H]1C(=O)NC(C)(C)C	21.7	56	> 20	> 200	95	–
Cc1ccc(CNC(=O)[C@@H]2CSCN2C(=O)[C@@H](O)[C@H](Cc2ccccc2)NC(=O)c2cccc(O)c2C)cc1	–	13	–	–	–	–
Cc1ccc(OCC(=O)N[C@@H](Cc2ccccc2)[C@H](O)C(=O)N2CSC[C@H]2C(=O)NC(C)(C)C)cc1	–	–	–	–	44	–
Cc1c(N)cccc1C(=O)N[C@@H](Cc1ccccc1)[C@H](O)C(=O)N1CSC[C@H]1C(=O)NC(C)(C)C	–	–	–	–	81	–
CCc1cccc(C)c1OCC(=O)N[C@@H](Cc1ccccc1)[C@H](O)C(=O)N1CSC[C@H]1C(=O)NC(C)(C)C	–	32	–	–	94	–
CCCc1c(O)cccc1C(=O)N[C@@H](Cc1ccccc1)[C@H](O)C(=O)N1CSC[C@H]1C(=O)NC(C)(C)C	–	17	–	–	92	–
